ChEMBL document CHEMBL1121449, “Synthesis and antineoplastic activity of hydroquinone dialdehydes” (J Med Chem, 1980)
Several values for one entry are separate records, joined by “and”; a condition that tells them apart may be missing. Identical values can stand only once.

Columns and labels:
[1] = system: Mus musculus; assay: Tested for change in body weight from onset to termination at dose of 5 mg/kg; assay type: functional
How it was run: (§1)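 Female CD-1 mice inoculated ip with 0.1 mL of 10^7 Sarcoma 180 ascites cells/mL. Drug in 0.9% NaCl with 5% ethanol and Tween 80, serially diluted in saline, given ip once daily for 6 days starting 24 h after implantation. Dose based on mean starting weight. Controls received saline. Weight change recorded from day 0 to day 7, as % change.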

[2] = system: Mus musculus; assay: Tested for mean survival time treated animal not surviving 50 days as a percentage at dose of 10 mg/kg; assay type: functional
How it was run: (§2)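 Female CD-1 mice, Sarcoma 180 ascites, 0.1 mL of 10^7 cells/mL given ip. Drug in 0.9% NaCl, 5% ethanol, Tween 80, serially diluted with saline. Dosed ip at 0.5 mL daily for 6 days from 24 h post-implant; daily dose based on starting mean weight. T/C is the mean survival of treated mice dying before 50 days vs controls. Survivors are those alive ≥50 days out of those treated.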

[3] = system: Mus musculus; assay: Tested for mean survival time treated animal not surviving 50 days as a percentage at dose of 20 mg/kg; assay type: functional; how it was run: as §2
[4] = system: Mus musculus; assay: Tested for mean survival time treated animal not surviving 50 days as a percentage at dose of 5 mg/kg; assay type: functional; how it was run: as §2
[5] = system: Mus musculus; assay: Tested for change in body weight from onset to termination at dose of 10 mg/kg; assay type: functional; how it was run: as §1
[6] = system: Mus musculus; assay: Tested for change in body weight from onset to termination at dose of 20 mg/kg; assay type: functional; how it was run: as §1
[7] = system: Mus musculus; assay: Tested for number of animal surviving at least 50 days out of 10 animal treated at dose of 10 mg/kg; assay type: functional; how it was run: as §2
[8] = system: Mus musculus; assay: Tested for number of animal surviving at least 50 days out of 10 animal treated at dose of 20 mg/kg; assay type: functional; how it was run: as §2
[9] = system: Mus musculus; assay: Tested for number of animal surviving at least 50 days out of 10 animal treated at dose of 5 mg/kg; assay type: functional; how it was run: as §2
[10] = Tested for inhibition of growth of sarcoma 180 cells in culture; assay type: functional, cell-based; conditions: Mus musculus
How it was run: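 Sarcoma 180 cells in suspension in Fischer's medium with 10% horse serum and penicillin/streptomycin, seeded at 10^4 cells/mL. Drug added from 10× stocks in 10% Me2SO/PBS, final 1–100 μM. Control cultures contained 1% Me2SO. Triplicate Coulter counts at 24, 48 and 72 h. IC50 read from a plot of inhibition of cell-number increase at 72 h versus concentration.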

[11] = system: Mus musculus; assay: Tested for change in body weight of Mice bearing Ehrlich carcinoma from onset to termination at dose of 5 mg/kg; assay type: functional
How it was run: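 Female CD-1 mice given ip implants of Ehrlich carcinoma (0.1 mL of 10^7 cells/mL). Drug in saline containing 5% ethanol and Tween 80, injected ip once daily for 6 consecutive days from 24 h post-implant. Controls received 0.9% NaCl. % body weight change measured between tumor implantation (day 0) and day 7.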

[12] = system: Mus musculus; assay: Tested for change in body weight of Mice bearing […] 755 from onset to termination at dose of 10 mg/kg; assay type: functional
How it was run: (§3)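 Adenocarcinoma 755 implanted ip (0.1 mL of 10^7 cells/mL) in female AKD2F1 mice. Daily ip dosing for 6 days beginning 24 h after implantation, vehicle 0.9% NaCl/5% ethanol/Tween 80, lower doses by saline dilution. Control mice received saline. Weight difference between day 0 and day 7 taken as % change and used as a toxicity measure.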

[13] = system: Mus musculus; assay: Tested for change in body weight of Mice bearing […] 755 from onset to termination at dose of 20 mg/kg; assay type: functional; how it was run: as §3
[14] = system: Mus musculus; assay: Tested for change in body weight of Mice bearing […] 755 from onset to termination at dose of 5 mg/kg; assay type: functional; how it was run: as §3
[15] = system: Mus musculus; assay: Tested for mean survival time of Mice bearing Ehrlich carcinoma not surviving 50 days as a percentage at dose of 10 mg/kg; assay type: functional
How it was run: (§4)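 Female CD-1 mice, Ehrlich ascites carcinoma, 0.1 mL of 10^7 cells/mL given ip. Drug in 0.9% NaCl with 5% ethanol and trace Tween 80, serially diluted with saline. Dosed ip at 0.5 mL once daily for 6 days from 24 h post-implant; saline controls. T/C is the mean survival of treated mice dying before 50 days as % of controls. Survivors are those alive ≥50 days.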

[16] = system: Mus musculus; assay: Tested for mean survival time of Mice bearing Ehrlich carcinoma not surviving 50 days as a percentage at dose of 20 mg/kg; assay type: functional; how it was run: as §4
[17] = system: Mus musculus; assay: Tested for mean survival time of Mice bearing Ehrlich carcinoma not surviving 50 days as a percentage at dose of 5 mg/kg; assay type: functional; how it was run: as §4
[18] = system: Mus musculus; assay: Tested for mean survival time of Mice bearing […] 755 not surviving 50 days as a percentage at dose of 20 mg/kg; assay type: functional
How it was run: (§5)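 Female AKD2F1 mice, adenocarcinoma 755, 0.1 mL of 10^7 cells/mL given ip. Vehicle 0.9% NaCl/5% ethanol/Tween 80, serially diluted with saline. Dosed ip at 0.5 mL once daily for 6 consecutive days starting 24 h post-implant; saline controls. T/C is the mean survival of non-50-day survivors as % of controls. Survivors are those alive ≥50 days.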

[19] = system: Mus musculus; assay: Tested for mean survival time of Mice bearing […] 755 not surviving 50 days as a percentage at dose of 5 mg/kg; assay type: functional; how it was run: as §5
[20] = system: Mus musculus; assay: Tested for mean survival time treated animal not surviving 50 days as a percentage at dose of 15 mg/kg; assay type: functional; how it was run: as §2
[21] = system: Mus musculus; assay: Tested for mean survival time treated animal not surviving 50 days as a percentage at dose of 2.5 mg/kg; assay type: functional; how it was run: as §2
[22] = system: Mus musculus; assay: Tested for change in body weight from onset to termination at dose of 15 mg/kg; assay type: functional; how it was run: as §1
[23] = system: Mus musculus; assay: Tested for change in body weight from onset to termination at dose of 2.5 mg/kg; assay type: functional; how it was run: as §1
[24] = system: Mus musculus; assay: Tested for Mice bearing […] 755 surviving at least 50 days out of 5 animal treated at dose of 10 mg/kg; assay type: functional; how it was run: as §5
[25] = system: Mus musculus; assay: Tested for Mice bearing […] 755 surviving at least 50 days out of 5 animal treated at dose of 20 mg/kg; assay type: functional; how it was run: as §5
[26] = system: Mus musculus; assay: Tested for Mice bearing […] 755 surviving at least 50 days out of 5 animal treated at dose of 5 mg/kg; assay type: functional; how it was run: as §5
[27] = system: Mus musculus; assay: Tested for number of animal surviving at least 50 days out of 10 animals treated at dose of 2.5 mg/kg; assay type: functional; how it was run: as §2
[28] = system: Mus musculus; assay: Tested for number of animal surviving at least 50 days out of 10 animals treated at dose of 20 mg/kg; assay type: functional; how it was run: as §2
[29] = system: Mus musculus; assay: Tested for number of animal surviving at least 50 days out of 15 animals treated at dose of 15 mg/kg; assay type: functional; how it was run: as §2
[30] = system: Mus musculus; assay: Tested for number of animal surviving at least 50 days out of 30 animals treated at dose of 10 mg/kg; assay type: functional; how it was run: as §2
[31] = system: Mus musculus; assay: Tested for number of animal surviving at least 50 days out of 30 animals treated at dose of 5 mg/kg; assay type: functional; how it was run: as §2
[32] = system: Mus musculus; assay: Tested for Mice bearing Ehrlich carcinoma surviving at least 50 days out of 10 animal treated at dose of 10 mg/kg; assay type: functional; how it was run: as §4
[33] = system: Mus musculus; assay: Tested for Mice bearing Ehrlich carcinoma surviving at least 50 days out of 10 animal treated at dose of 20 mg/kg; assay type: functional; how it was run: as §4
[34] = system: Mus musculus; assay: Tested for Mice bearing Ehrlich carcinoma surviving at least 50 days out of 10 animal treated at dose of 5 mg/kg; assay type: functional; how it was run: as §4
[35] = system: Mus musculus; assay: Tested for mean survival time treated animal not surviving 50 days as a percentage at dose of 1.25 mg/kg; assay type: functional; how it was run: as §2
[36] = system: Mus musculus; assay: Tested for change in body weight from onset to termination at dose of 1.25 mg/kg; assay type: functional; how it was run: as §1
[37] = system: Mus musculus; assay: Tested for number of animal surviving at least 50 days out of 5 animal treated at dose of 1.25 mg/kg; assay type: functional; how it was run: as §2
[38] = system: Mus musculus; assay: Tested for number of animal surviving at least 50 days out of 5 animal treated at dose of 15 mg/kg; assay type: functional; how it was run: as §2
[39] = system: Mus musculus; assay: Tested for number of animal surviving at least 50 days out of 5 animal treated at dose of 2.5 mg/kg; assay type: functional; how it was run: as §2
[40] = system: Mus musculus; assay: Tested for mean survival time of Mice bearing […] 755 not surviving 50 days as a percentage at dose of 10 mg/kg; assay type: functional; how it was run: as §5
[41] = system: Mus musculus; assay: Tested for number of animal surviving at least 50 days out of 10 animal treated at dose of mg/kg; assay type: functional; how it was run: as §2

| SMILES | Activity [1] [%] | Activity [2] [%] | Activity [3] [%] | Activity [4] [%] | Activity [5] [%] | Activity [6] [%] | Survivors [7] | Survivors [8] | Survivors [9] | IC50 [10] [µM] | Activity [11] [%] | Activity [12] [%] | Activity [13] [%] | Activity [14] [%] | Activity [15] [%] | Activity [16] [%] | Activity [17] [%] | Activity [18] [%] | Activity [19] [%] | Activity [20] [%] | other results |
| --- | --- | --- | --- | --- | --- | --- | --- | --- | --- | --- | --- | --- | --- | --- | --- | --- | --- | --- | --- | --- | --- |
| COc1c(C)c(C)c(OC)c(C=O)c1C=O | 15 | 96 | 103 | 81 | 15 | 11 | 0 | 0 | 0 | 97 |  |  |  |  |  |  |  |  |  |  |  |
| Cc1c(C)c(O)c(C=O)c(C=O)c1O | 6 | 195 | 91 | 182 | 1 | -4 |  |  |  | 26 | 21 | -13 | -11 | -2 | 125 | 127 | 120 | 138 | 27 | 148 | Mean survival time, treated vs control (T/C) [21]: 128%; Activity [22]: -3%; Activity [23]: 23%; Survivors [24]: 5; Survivors [25]: 2; Survivors [26]: 4; Survivors [27]: 0; Survivors [28]: 0; Survivors [29]: 0; Survivors [30]: 3; Survivors [31]: 3; Survivors [32]: 2; Survivors [33]: 3; Survivors [34]: 0 |
| COc1c(C)c(C)c(O)c(C=O)c1C=O |  |  |  |  |  |  |  |  |  | 37 |  |  |  |  |  |  |  |  |  |  |  |
| O=Cc1c(C=O)c(O)c2ccccc2c1O | 14 | 90 | 76 | 93 | 17 | 1 | 0 | 0 | 0 | 66 |  |  |  |  |  |  |  |  |  | 64 | Activity [35]: 81%; Mean survival time, treated vs control (T/C) [21]: 81%; Activity [36]: 16%; Activity [22]: 0%; Activity [23]: 14%; Survivors [37]: 0; Survivors [38]: 1; Survivors [39]: 0 |
| CC(=O)Oc1c(C)c(C)c(OC(C)=O)c2c1C(OC(C)=O)OC2OC(C)=O (stereo unspecified) | 5 | 149 | 109 | 109 |  |  |  | 0 | 0 | < 25 | 4 | -15 | -14 | -7 | 195 | 222 | 168 | 38 | 59 |  | Activity [40]: 16%; Activity ([5]; 10 mg/kg): -6% and -4%; Survivors [24]: 4; Survivors [25]: 1; Survivors [26]: 3; Survivors [41]: 0; Survivors [33]: 3; Survivors [34]: 2 |
| Cc1c(C)c(O)c(C)c(C)c1O [DUROHYDROQUINONE] |  |  |  |  |  |  |  |  |  | 12 |  |  |  |  |  |  |  |  |  |  |  |
